# Data: ChEMBL document CHEMBL1126275, “Conformationally restrained, chiral (phenylisopropyl)amino-substituted pyrazolo[3,4-d]pyrimidines and purines with selectivity for adenosine A1 and A2 receptors” (J Med Chem, 1992)
# pIC50, pKi: −log10 of the molar value.
# What was measured:
# Adenosine A2 receptor = Adenosine A2 receptor (Rattus norvegicus, UniProt P29276+P30543); test: Inhibition of [3H]NECA binding to Adenosine A2 receptor in rat brain striatum; type: tissue-based
# Summary of the method: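 [³H]NECA binding in rat brain striatum at 25 °C. Compounds from millimolar DMSO stocks diluted in water. Ki given as geometric mean ± standard error of a single determination in triplicate.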
# [1] = molecular target: Adenosine receptors; A1 & A2 (Rattus norvegicus) (UniProt P29276+P25099+P30543); test: Selectivity ratio against Adenosine A1 and A2 Receptors, ratio of Ki; type: protein assay
# Summary of the method: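 Ratio of A2 Ki ([³H]NECA, rat striatum, 25 °C) to A1 Ki ([³H]CHA, whole rat brain membranes, 25 °C). Each Ki is a geometric mean from a single triplicate determination.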
# Adenosine receptor A1 [2] = molecular target: T1, Adenosine receptor A1 (Rattus norvegicus, UniProt P25099); test: Inhibition of [3H]CHA binding to Adenosine A1 receptor in whole rat brain membranes; type: cell membranes
# T1 sequence (P25099 whole entry): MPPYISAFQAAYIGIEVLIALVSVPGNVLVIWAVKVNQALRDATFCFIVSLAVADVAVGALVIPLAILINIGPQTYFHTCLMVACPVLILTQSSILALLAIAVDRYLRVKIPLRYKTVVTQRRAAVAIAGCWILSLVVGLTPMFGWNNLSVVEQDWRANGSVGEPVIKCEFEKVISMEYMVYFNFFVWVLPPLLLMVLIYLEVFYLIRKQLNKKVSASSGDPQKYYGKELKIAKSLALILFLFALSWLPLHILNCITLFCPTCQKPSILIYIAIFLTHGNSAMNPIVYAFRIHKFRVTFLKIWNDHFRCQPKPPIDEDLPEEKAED
# Summary of the method: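 Whole rat brain membranes; [³H]CHA binding measured at 25 °C. Compounds from millimolar DMSO stocks diluted in water. Ki given as geometric mean ± standard error of a single determination run in triplicate.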
# Adenosine receptor A1 [3] = molecular target: T1, Adenosine receptor A1; test: Inhibition of [3H]CHA binding to Adenosine A1 receptor in rat cerebral cortical membranes; type: cell membranes, Membrane
# Summary of the method: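 Rat cerebral cortical membranes; displacement of [³H]CHA binding. Test compounds held as millimolar DMSO stocks, warmed to room temperature and diluted in water. Values from a single competition experiment, each concentration in triplicate.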
Structure (SMILES),Ki (Adenosine A2 receptor) [µM],Selectivity ratio [1],pKi (Adenosine receptor A1 [2]),pIC50 (Adenosine receptor A1 [3])
CCCOC1=Nc2c(cnn2-c2ccccc2)C2=N[C@H](C)[C@@H](c3ccccc3)N12,11,1.5,5.13,
CCCOC1=Nc2c(ncn2-c2ccccc2)C2=N[C@@H](Cc3ccccc3)CN12,1.6,0.18,,
CCCOc1nc(N[C@H](CO)Cc2ccccc2)c2ncn(-c3ccccc3)c2n1,5.6,58,7.02,
COc1nc2c(cnn2-c2ccccc2)c(=O)n1C,,,,5.32
CCCOc1nc(N[C@H](CO)Cc2ccccc2)c2cnn(-c3ccccc3)c2n1 (stereo in doubt; 10a) [listing 1 of 2 here],4.2,,5.80,
CCCOC1=Nc2c(cnn2-c2ccccc2)C2=N[C@@H](C)[C@H](c3ccccc3)N12,45,1.4,4.48,
CCCn1c(=O)n(C)c(=O)c2cnn(-c3ccccc3)c21,,,,4.46
CCCOc1nc(N[C@H](C)[C@@H](O)c2ccccc2)c2cnn(-c3ccccc3)c2n1,0.31,0.31,6.00,
CCCOC1=Nc2c(cnn2-c2ccccc2)C2=N[C@@H](Cc3ccccc3)CN12,3.3,0.35,5.03,
CCCOc1nc(N[C@H](CO)Cc2ccccc2)c2cnn(-c3ccccc3)c2n1 (stereo in doubt; 10b) [listing 1 of 2 here],0.37,,6.46,
CCCOc1nc(N[C@@H](CO)Cc2ccccc2)c2ncn(-c3ccccc3)c2n1,30,68,6.36,
CCCOc1nc(N[C@H](CO)Cc2ccccc2)c2cnn(-c3ccccc3)c2n1 (stereo in doubt; 10b) [listing 2 of 2 here],,1,,
CCCOc1nc(N[C@H](CO)Cc2ccccc2)c2cnn(-c3ccccc3)c2n1 (stereo in doubt; 10a) [listing 2 of 2 here],,2.6,,
Cn1c(=O)c2cnn(-c3ccccc3)c2n(C)c1=O,,,,4.48
CCCOC1=Nc2c(ncn2-c2ccccc2)C2=N[C@H](Cc3ccccc3)CN12,72,22,5.49,
CCCOc1nc(N[C@@H](C)[C@H](O)c2ccccc2)c2cnn(-c3ccccc3)c2n1,1.4,0.22,5.20,
CCCOC1=Nc2c(cnn2-c2ccccc2)C2=N[C@H](Cc3ccccc3)CN12,> 100,> 100,6.21,
